Screening results as filed in PubChem BioAssay.
Rpn11 inh: Rpn11 (PSMD14) deubiquitinase inhibitors, primary screen, biochemical, fluorescence polarization, uHTS. AID 588493, 2011. 26S proteasome non-ATPase regulatory subunit 14 (Homo sapiens), O00487. hit rate 0.59% among 360,000. human 26S proteasome, Ub4-pepOG fluorescence polarization; 20S core pre-blocked with epoxomicin. inhibition, % at 20 µM;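 active means inhibition at 20 µM, scaled to each plate's controls, above about 33%, limit read from the data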
HNF4A DNA FP: change in binding of human HNF4A to DNA, primary screen, biochemical, fluorescence polarization, FITC-DNA; Hepatocyte nuclear factor 4-alpha (Homo sapiens), P41235; hit rate 0.3% among 360,000; 1 h; activity change, % at 10 µM; in the data active means activity change above about 30%, passing the limit was not always enough
ATG4B inh: ATG4B protease inhibitors, primary screen, biochemical, fluorescence, uHTS; Cysteine protease ATG4B (Homo sapiens), Q9Y4P1; ATG4B cleavage of LC3-PLA2, NBD-HPC fluorescence, 1 h; inhibition, % at 8.33 µM; hit rate 0.51% among 340,000; in the data active means inhibition above about 40%
Target sequence (Q9Y4P1 whole entry, looked up): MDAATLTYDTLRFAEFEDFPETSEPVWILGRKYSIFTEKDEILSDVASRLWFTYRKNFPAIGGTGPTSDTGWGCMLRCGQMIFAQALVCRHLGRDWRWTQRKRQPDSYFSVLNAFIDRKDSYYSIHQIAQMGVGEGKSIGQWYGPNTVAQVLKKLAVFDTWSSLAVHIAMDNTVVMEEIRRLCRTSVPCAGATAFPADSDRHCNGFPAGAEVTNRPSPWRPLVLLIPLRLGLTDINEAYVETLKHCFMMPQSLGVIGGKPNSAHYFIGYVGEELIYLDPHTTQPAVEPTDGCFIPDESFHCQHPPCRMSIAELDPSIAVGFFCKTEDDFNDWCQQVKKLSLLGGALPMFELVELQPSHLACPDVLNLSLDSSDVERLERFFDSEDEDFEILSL
SENP1 inh: human SENP1 catalytic domain inhibitors, primary screen, biochemical, FRET, uHTS. Sentrin-specific protease 1 (Homo sapiens), Q9P0U3. recombinant SENP1 catalytic domain, CyPet-SUMO1-YPet FRET cleavage. inhibition, % at 10 µM. hit rate 0.21% among 360,000;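 active means inhibition at least 30% at 10 µM, raw YFP signal under a set limit, fluorescence ratio 0.5 to 1.5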;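 further: 0% = enzyme with DMSO and 100% = no enzyme wells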
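Test system: hSENP1 catalytic domain, recombinant; Amount: 20 pM final SENP1 enzyme; Medium: Tris pH 8 buffer plus EDTA, NaCl, BME, BSA, NP40, catalase; Schedule: 50 min enzyme reaction, room temperature, light-protected; Technique: FRET fluorescence in CFP and YFP emission channels; Controls: no-enzyme wells low, DMSO-plus-enzyme wells high control.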
CSN inh: inhibitors of CSN-mediated cullin deneddylation, primary screen, biochemical, fluorescence polarization, uHTS; Purified CSN, SCF-Nedd8-OG deneddylation; COP9 signalosome complex subunit 5 (Homo sapiens), Q92905; AID 651999, 2013; inhibition, % at 12.5 µM; hit rate 0.38% among 360,000;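 active means pattern-corrected inhibition above about 35%, with an unprinted fluorescence ratio check between 0.5 and 1.5, limit read from the data, passing the limit was not always enough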;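 further: 0% = enzyme with substrate and 100% = substrate without enzyme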
Target sequence (Q92905 whole entry, looked up, one chain of several): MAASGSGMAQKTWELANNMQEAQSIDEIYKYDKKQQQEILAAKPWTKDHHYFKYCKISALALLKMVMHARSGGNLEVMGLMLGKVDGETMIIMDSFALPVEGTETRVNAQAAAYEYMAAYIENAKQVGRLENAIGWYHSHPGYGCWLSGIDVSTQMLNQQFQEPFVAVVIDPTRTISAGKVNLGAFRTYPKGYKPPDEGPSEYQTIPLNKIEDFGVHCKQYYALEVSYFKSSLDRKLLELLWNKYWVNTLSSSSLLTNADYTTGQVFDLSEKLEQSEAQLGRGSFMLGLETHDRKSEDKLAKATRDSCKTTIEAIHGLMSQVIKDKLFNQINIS
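assay system = purified human Csn5 enzyme expressed in HEK293T cells | amount = 0.24 nM enzyme | buffer or medium = Tris/NaCl/DTT buffer, pH 7.5 | reagent = 10 nM SCFSkp2-Nedd8OG | compound = one concentration, 12.5 µM, 0.25% DMSO | times = 90 min reaction at room temperature | signal = FP | read-out basis = % inhibition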
TPT1 inh: Candida albicans TPT1 enzyme inhibitors, primary screen, biochemical, fluorescence polarization; hit rate 0.81% among 300,000; inhibition, % at 5 µM; AID 1962, 2009; recombinant caTPT1, FP RNA substrate dephosphorylation;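 active means inhibition above the mean of all tested compounds plus 3 SD, set per screening campaign, cut at about 24% in these data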;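 further: plate controls were DMSO alone for no effect and ferristatin control at 100 nM for full effect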
The depositor's hits bear a star; · = no result given. Only some compounds are listed: those with a hit (about 2% of all), similar ones and a draw of the others.

SMILES | Rpn11 inh | HNF4A DNA FP | ATG4B inh | SENP1 inh | CSN inh | TPT1 inh
C#CCOCCOCCOCCNc1nc(N2CCN(C(=O)[C@H](CCCCN)n3cc([C@@H](N)C(C)CC)nn3)CC2)nc(N2CCN(C(=O)[C@H](Cc3cc4ccccc4[nH]3)n3cc([C@@H](N)C(C)CC)nn3)CC2)n1 (stereo not given in full) | -9.3 | 48.6* | 11.6 | -17.1 | 20.7 | ·
CN(CC(=O)Nc1cccc(F)c1)C(=O)c1cc(-c2ccco2)nc2ccccc12 | 29.2 | -16.0 | 13.2 | 7.3 | 54.5* | 10.5
CC1(C(=O)NS(=O)(=O)c2cccc(Cl)c2)CCN1C(=O)c1cccc2ccccc12 (stereo not given) | -4.5 | 0.9 | · | 0.7 | -1.7 | ·
CC(=O)c1ccc(N2CCN(C(=O)C3CCN(S(=O)(=O)Cc4ccccc4)CC3)CC2)cc1 | -1.3 | 6.3 | -10.4 | 0.7 | 92.1* | 2.4
O=C(Nc1ccc2c(c1)OCCO2)C(C1CC1)n1c(=O)c(-c2ccccc2)nc2ccccc21 (stereo not given) | · | -1.9 | · | 1.1 | -1.3 | ·
S=C(Nc1ccc(Cl)cc1)N1CCOCC1 | 4.0 | 1.7 | -18.4 | 2.9 | 42.1* | -2.9
CCCCNC(=O)C1(C)CCN1C(=O)c1sccc1C (stereo not given) | 3.3 | 3.0 | · | 0.7 | 1.2 | ·
CC(C(=O)O)N1C(=O)CSC1=S (stereo not given) | 11.8 | 88.4* | -5.5 | 2.1 | 3.9 | -3.5
CCc1ccc2nc(SCC(=O)N3CC(=O)Nc4ccccc43)c(C#N)cc2c1 | -8.8 | 0.6 | -22.1 | 31.8* | 2.7 | 22.7
COC(=O)C(C(=O)OC)c1ncccc1NS(=O)(=O)c1ccc(C)cc1 | · | 3.1 | · | -1.9 | -0.8 | ·
CCN1/C(=C/c2ccc3ccccc3[n+]2CC)C=Cc2ccccc21 | 21.0 | 43.9* | 15.2 | 63.1* | 23.1 | 17.7
O=C(Nc1ccc2nc(-c3cccs3)c(-c3cccs3)nc2c1)N1CCOCC1 | 46.9* | 6.8 | -12.4 | -24.2 | 7.1 | 6.5
Cc1cc(C(=O)N/N=C/c2ccc(-c3ccc([N+](=O)[O-])cc3Cl)o2)n[nH]1 | -11.5 | 4.1 | -1.5 | -24.4 | 46.2* | 14.1
COC(=O)c1cc(Br)c(=O)n(CCc2ccc(O)cc2)c1 | -2.3 | 0.9 | -6.4 | -0.5 | 3.5 | -1.7
CCOC(=O)C1CCN(c2cc(=O)n(C3CCCCC3)c(=O)[nH]2)CC1 | -4.4 | 39.9* | 4.2 | -0.5 | 1.5 | -4.1
COc1cc2cc(Oc3ccc4ccc(=O)oc4c3)c(=O)oc2cc1O[C@@H]1O[C@H](CO)[C@@H](O)[C@H](O)[C@H]1O | -6.1 | -27.3 | 14.1 | -23.1 | 38.0* | ·
COc1ccccc1CCn1cnc(C)c1CC(C)C | · | 2.9 | · | -4.2 | 61.8* | ·
COC(=O)CSc1nnc(CNC(=O)c2cc(OC)c(OC)c(OC)c2)n1C | 3.3 | 28.4* | -4.2 | 1.0 | -6.0 | -1.3
COc1ccc2cc1Oc1ccc(cc1)C[C@H]1c3c(cc(OC)c4c3Oc3c(ccc5c3[C@H](C2)N(C)CC5)O4)CCN1C | 1.1 | 76.4* | 9.8 | 3.4 | -0.1 | ·
C=C1CC2(CC(c3ccccc3)OC(c3ccccc3)C2)OC1=O (stereo not given) | -0.3 | 1.1 | -6.4 | 0.3 | 4.6 | ·
C[C@@H]1Cn2cnc(C(=O)N[C@@H](Cc3c[nH]c4ccccc34)C(=O)OC(C)(C)C)c2C(=O)N1 | 0.5 | 0.7 | · | -0.9 | -0.8 | ·
C[C@@H]1CN([C@@H](C)CO)S(=O)(=O)c2ccc(Br)cc2O[C@H]1CN(C)C(=O)Cc1cccnc1 | 3.8 | -2.0 | · | -1.8 | 4.3 | ·
COc1ccc(F)cc1-c1cc(C(=O)NCc2ccc(F)cc2)[nH]n1 | -3.1 | 1.2 | · | 2.1 | -1.2 | ·
O=C(CCc1nnc(Cc2ccc(-c3ccccc3)cc2)o1)NCC1CC1 | -2.6 | 2.5 | -2.1 | 3.8 | -2.6 | 0.0
N#C/C(=C\c1ccc(-c2ccc(F)cc2)o1)C(=O)Nc1nc(-c2cccs2)cs1 | -11.4 | -5.2 | 5.2 | -10.1 | -13.6 | -1.9
SMILES | Rpn11 inh | HNF4A DNA FP | ATG4B inh | SENP1 inh | CSN inh | TPT1 inh
C=CCN1C(=O)C(CC(=O)O)S/C1=N/N=C/c1ccc(N(CC)CC)cc1 (stereo not given) | 2.2 | -6.4 | 4.8 | -110.6 | 2.9 | ·
N#CCC1(O)C(=O)N(Cc2ccccc2)c2ccccc21 (stereo not given) | · | -0.9 | · | -13.8 | -1.6 | ·
C#CCOCCOCCOCCNc1nc(N2CCN(C(=O)C(Cc3cc4ccccc4[nH]3)n3cc(C(N)C(C)CC)nn3)CC2)nc(N2CCN(C(=O)C(Cc3cc4ccccc4[nH]3)n3cc(C(N)C(C)CC)nn3)CC2)n1 (stereo not given) | 15.7 | 0.7 | -4.7 | -1.3 | 43.8* | 2.7
COCCn1c(SCC(=O)c2ccc3c(c2)OCCO3)nnc1C(C)C | -0.7 | 1.5 | -15.4 | 0.6 | 84.4* | -0.9
CN1CCN(S(=O)(=O)c2cc([N+](=O)[O-])ccc2N/N=C/c2ccc(Cl)cc2)CC1 | 2.5 | 2.3 | -2.8 | -25.9 | -0.8 | 1.3
O=C(c1ccc(Cl)cc1)N1CCC(=O)N(C(CO)Cc2ccccc2)CC1 (stereo not given) | -9.1 | -1.5 | -5.8 | -15.2 | -1.2 | -2.0
CC(=O)c1cccc(NC(=O)C(C)OC(=O)c2cccc(S(=O)(=O)N3CCN(C)CC3)c2)c1 (stereo not given) | -6.1 | 3.5 | -4.5 | -0.2 | -5.2 | ·
COc1ccc(NC(=O)CNC(=O)Cc2cccc3ccccc23)cc1 | -0.5 | -4.2 | -12.0 | 0.5 | 36.6* | ·
Oc1[nH]c(=S)sc1C=C1N=c2ccccc2=N1 | 0.8 | 10.7 | 4.6 | -15.0 | 9.5 | 2.5
Cc1cc([N+](=O)[O-])ccc1NCc1cccc2ccccc12 | -6.4 | -2.1 | 25.5 | -3.1 | 1.3 | -1.4
CCCCC(=O)N1CCN(c2nc3ccc(OCC)cc3s2)CC1 | -6.2 | 10.7 | 6.1 | 1.4 | 62.5* | -2.9
CSc1ccc(C=NNc2ccc(S(=O)(=O)Nc3ccccc3C(=O)O)cc2[N+](=O)[O-])cc1 | -13.3 | -63.8 | -2.3 | 4.9 | 15.4 | ·
O=C(Nc1ccc2c(c1)OCCO2)C(c1cc2ccccc2o1)N1CCC(Cc2ccccc2)CC1 (stereo not given) | 10.7 | -2.7 | · | -0.7 | 6.7 | ·
CC(C)OCCCNC(=O)c1c(N)n(/N=C/c2cccs2)c2nc3ccccc3nc12 | 4.5 | 4.5 | -1.4 | -25.3 | 41.1* | -2.0
O=C(O)c1cccc(Oc2ccc(C(=O)O)c([N+](=O)[O-])c2)c1 | -2.3 | -1.2 | -8.6 | 1.9 | -3.3 | ·
C(=C\c1ccc2ccccc2n1)/c1ccccc1 | 4.7 | 1.8 | -4.9 | 0.8 | 3.2 | -0.5
COc1cc(/C=C2\CCC(C)C3=C(c4cc(OC)c(OC)c(OC)c4)C(C#N)=C(N)OC32)cc(OC)c1OC (stereo not given) | · | 77.6* | -0.9 | -8.9 | 74.9 | ·
CC(C)(C)C(=O)Nc1sc(-c2ccccc2)cc1C(=O)O | 2.5 | -0.3 | 1.8 | 3.3 | -0.2 | 1.9
